Laboratory results from ChEMBL document CHEMBL3621160, “Pseudosaccharin amines as potent and selective KV1.5 blockers” (Bioorg Med Chem Lett, 2015).

Assays:
[1] = Metabolic stability in mouse liver microsomes assessed as compound remaining at 3 uM after 10 mins; assay type: ADME; conditions: read-out: Stability
In short: (§1)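 Parent compound at 3 µM was incubated 10 min in human, rat or mouse liver microsomes with appropriate co-factors. Read-out is percent of parent remaining.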

MAO-B = MAO-B (Homo sapiens, UniProt P27338); assay: Inhibition of human MAOB at 10 uM relative to control
In short: (§2)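 Screening panel of over 37 receptors and enzymes relevant to cardiovascular effects or toxicity. Each target was tested at a single concentration of 10 µM, with % activity reported.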

[2] = target: Histamine H2 receptor (Homo sapiens) (UniProt P25021); assay: Inhibition of human histamine H2 receptor at 10 uM relative to control; in short: as §2
Histamine H2 receptor (Homo sapiens), sequence (P25021 whole entry): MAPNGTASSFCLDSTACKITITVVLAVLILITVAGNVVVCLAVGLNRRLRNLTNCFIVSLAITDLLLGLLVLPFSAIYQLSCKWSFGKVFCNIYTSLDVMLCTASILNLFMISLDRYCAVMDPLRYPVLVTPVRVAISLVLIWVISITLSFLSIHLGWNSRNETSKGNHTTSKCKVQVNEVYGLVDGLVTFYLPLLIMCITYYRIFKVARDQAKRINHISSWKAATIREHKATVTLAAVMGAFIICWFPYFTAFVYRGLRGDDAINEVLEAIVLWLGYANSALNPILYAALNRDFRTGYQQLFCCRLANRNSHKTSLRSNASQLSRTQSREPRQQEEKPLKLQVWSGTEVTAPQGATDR

[3] = target: Phosphodiesterase 4 (Homo sapiens) (UniProt P27815+Q08499+Q07343+Q08493); assay: Inhibition of human PDE4 at 10 uM relative to control; assay type: protein assay; in short: as §2
[4] = Volume of distribution at steady state in rat at 2 mg/kg administered as intra-arterial infusion for 10 mins and 5 mg/kg, po; assay type: ADME, organism-based; conditions: in vivo, read-out: Vdss
In short: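 Rat PK: 2.0 mg/kg by intra-arterial infusion over 10 min and 5.0 mg/kg by oral gavage, vehicle 40% PEG 400, 40% water, 20% ethanol for both routes; Vss from 3 animals, reported as mean.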

Homo sapiens [5] = organism: Homo sapiens; assay: Inhibition of calcium channel (unknown origin) at 10 uM relative to control
In short: (§3)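 Calcium (ICa) and sodium (INa) currents were measured as percent inhibition at a single concentration of 10 µM. Values are means of 2-4 experiments.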

[6] = target: Histamine H1 receptor (Homo sapiens) (UniProt P35367); assay: Inhibition of human histamine H1 receptor at 10 uM relative to control; in short: as §2
Homo sapiens [7] = organism: Homo sapiens; assay: Inhibition of sodium channel (unknown origin) at 10 uM relative to control; in short: as §3
[8] = target: Adenosine receptor A2a (Homo sapiens) (UniProt P29274); assay: Inhibition of human adenosine A2A receptor at 10 uM relative to control; in short: as §2
[9] = target: Protein kinase C (PKC) (Rattus norvegicus) (UniProt P05696+P68403+P09216+P63319+P09215+Q64617+Q9WTQ0+P09217); assay: Inhibition of rat PKC at 10 uM relative to control; in short: as §2
Oryctolagus cuniculus [10] = organism: Oryctolagus cuniculus; assay: Induction of […] effective refractory period prolongation in rabbit; assay type: functional
In short: (§4)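 Rabbits were dosed at 0.3, 1.0 and 3.0 mg/Kg. Effective refractory period was measured in atrium and ventricle, and blood pressure was recorded. The plasma concentration giving 20% atrial ERP prolongation (EC20) was calculated.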

[11] = Cmax in rabbit at 0.3 to 3 mg/kg; assay type: ADME, organism-based, Oryctolagus cuniculus; conditions: in vivo; in short: as §4
[12] = target: D(1A) dopamine receptor (Homo sapiens) (UniProt P21728); assay: Inhibition of human dopamine D1 receptor at 10 uM relative to control; in short: as §2
D(1A) dopamine receptor (Homo sapiens), sequence (P21728 whole entry, canonical isoform): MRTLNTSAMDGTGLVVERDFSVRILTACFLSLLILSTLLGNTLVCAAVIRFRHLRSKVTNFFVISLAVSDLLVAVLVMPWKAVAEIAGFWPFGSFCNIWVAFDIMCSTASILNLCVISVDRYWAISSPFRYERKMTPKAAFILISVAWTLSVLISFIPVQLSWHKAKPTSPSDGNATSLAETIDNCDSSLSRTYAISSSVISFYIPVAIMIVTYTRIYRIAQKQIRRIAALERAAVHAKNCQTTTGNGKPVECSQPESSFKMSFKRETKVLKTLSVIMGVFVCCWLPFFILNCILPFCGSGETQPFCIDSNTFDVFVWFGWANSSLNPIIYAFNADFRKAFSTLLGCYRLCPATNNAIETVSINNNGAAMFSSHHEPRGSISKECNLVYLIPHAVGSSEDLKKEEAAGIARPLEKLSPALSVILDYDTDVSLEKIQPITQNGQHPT

[13] = target: Carnitine O-palmitoyltransferase 1, liver isoform (Rattus norvegicus) (UniProt P32198); assay: Inhibition of rat carnitine palmitoyltransferase-1 at 10 uM relative to control; in short: as §2
Carnitine O-palmitoyltransferase 1, liver isoform (Rattus norvegicus), sequence (P32198 whole entry, canonical isoform): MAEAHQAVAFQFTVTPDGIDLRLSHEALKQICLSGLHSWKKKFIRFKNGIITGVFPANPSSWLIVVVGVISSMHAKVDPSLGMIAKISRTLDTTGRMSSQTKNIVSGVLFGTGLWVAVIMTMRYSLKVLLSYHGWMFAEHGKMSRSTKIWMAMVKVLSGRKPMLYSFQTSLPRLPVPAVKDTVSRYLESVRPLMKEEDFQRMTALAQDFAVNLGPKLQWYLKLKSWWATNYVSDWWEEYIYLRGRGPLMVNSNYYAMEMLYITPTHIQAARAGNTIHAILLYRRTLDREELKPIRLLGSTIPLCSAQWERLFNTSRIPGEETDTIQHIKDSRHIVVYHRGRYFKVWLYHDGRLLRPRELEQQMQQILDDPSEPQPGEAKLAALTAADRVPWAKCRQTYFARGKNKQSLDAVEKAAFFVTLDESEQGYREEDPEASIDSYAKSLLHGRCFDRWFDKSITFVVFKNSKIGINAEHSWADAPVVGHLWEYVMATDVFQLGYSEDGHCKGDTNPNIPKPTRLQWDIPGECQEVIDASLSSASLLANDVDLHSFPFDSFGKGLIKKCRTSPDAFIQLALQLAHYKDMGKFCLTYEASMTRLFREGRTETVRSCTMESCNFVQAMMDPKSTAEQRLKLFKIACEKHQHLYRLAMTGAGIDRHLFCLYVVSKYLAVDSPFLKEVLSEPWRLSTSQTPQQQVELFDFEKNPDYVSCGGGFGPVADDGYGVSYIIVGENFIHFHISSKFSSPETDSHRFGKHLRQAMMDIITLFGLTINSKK

[14] = target: Acetylcholinesterase (Homo sapiens) (UniProt P22303); assay: Inhibition of human acetylcholinesterase at 10 uM relative to control
Acetylcholinesterase (Homo sapiens), sequence (P22303 whole entry): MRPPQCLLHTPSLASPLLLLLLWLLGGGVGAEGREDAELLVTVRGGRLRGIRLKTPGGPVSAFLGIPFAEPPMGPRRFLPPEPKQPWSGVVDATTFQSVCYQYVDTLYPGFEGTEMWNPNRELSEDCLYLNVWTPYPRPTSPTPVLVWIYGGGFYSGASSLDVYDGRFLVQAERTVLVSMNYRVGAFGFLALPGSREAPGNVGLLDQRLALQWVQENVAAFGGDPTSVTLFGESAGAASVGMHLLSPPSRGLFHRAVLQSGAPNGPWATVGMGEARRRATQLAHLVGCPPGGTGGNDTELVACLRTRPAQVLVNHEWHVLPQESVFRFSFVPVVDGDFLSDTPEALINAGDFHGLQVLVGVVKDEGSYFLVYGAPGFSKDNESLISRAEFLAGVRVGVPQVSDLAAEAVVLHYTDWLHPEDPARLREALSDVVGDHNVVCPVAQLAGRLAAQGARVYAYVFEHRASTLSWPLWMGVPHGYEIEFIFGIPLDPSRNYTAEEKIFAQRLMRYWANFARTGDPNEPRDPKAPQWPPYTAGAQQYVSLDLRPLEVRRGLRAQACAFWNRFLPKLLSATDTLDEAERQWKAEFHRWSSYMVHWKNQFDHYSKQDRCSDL

Oryctolagus cuniculus [15] = organism: Oryctolagus cuniculus; assay: Toxicity in rabbit assessed as effect on ventricular effective refractory period; assay type: organism-based, Cardiac ventricle; conditions: in vivo; in short: as §4
[16] = target: Estrogen receptor (Homo sapiens) (UniProt P03372); assay: Inhibition of human ER-alpha at 10 uM relative to control; in short: as §2
Estrogen receptor (Homo sapiens), sequence (P03372 whole entry): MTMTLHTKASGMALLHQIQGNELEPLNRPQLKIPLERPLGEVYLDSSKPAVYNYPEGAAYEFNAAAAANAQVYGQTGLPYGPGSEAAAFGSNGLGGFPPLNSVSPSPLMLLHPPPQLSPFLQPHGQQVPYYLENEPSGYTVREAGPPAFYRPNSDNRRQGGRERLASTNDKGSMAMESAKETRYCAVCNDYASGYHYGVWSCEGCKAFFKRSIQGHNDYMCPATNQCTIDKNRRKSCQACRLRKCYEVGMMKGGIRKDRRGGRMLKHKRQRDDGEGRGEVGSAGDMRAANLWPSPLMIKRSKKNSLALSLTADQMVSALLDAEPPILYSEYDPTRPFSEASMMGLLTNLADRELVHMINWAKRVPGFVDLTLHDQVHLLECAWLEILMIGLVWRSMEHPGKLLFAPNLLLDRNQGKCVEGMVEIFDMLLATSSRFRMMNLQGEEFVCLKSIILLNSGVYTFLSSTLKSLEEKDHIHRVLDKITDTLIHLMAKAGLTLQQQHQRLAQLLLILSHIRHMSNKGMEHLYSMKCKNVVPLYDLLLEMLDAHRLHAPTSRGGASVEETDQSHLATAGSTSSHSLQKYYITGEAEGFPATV

[17] = target: Sodium-dependent serotonin transporter (Homo sapiens) (UniProt P31645); assay: Inhibition of human SERT at 10 uM relative to control; in short: as §2
Rattus norvegicus [18] = organism: Rattus norvegicus; assay: Inhibition of rat opioid receptor at 10 uM relative to control
In short: (§5)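 Single-concentration screen at 10 µM across a panel of over 37 receptors and enzymes linked to cardiovascular effects or toxicity. Read-out is percent activity.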

Rattus norvegicus [19] = organism: Rattus norvegicus; assay: Inhibition of rat muscarinic acetylcholine receptor at 10 uM relative to control; in short: as §5
Rattus norvegicus [20] = organism: Rattus norvegicus; assay: Inhibition of rat L-type calcium channel dihydropyridine binding site at 10 uM relative to control; in short: as §5
Homo sapiens [21] = organism: Homo sapiens; assay: Inhibition of human nicotinic acetylcholine receptor at 10 uM relative to control; in short: as §5
[22] = target: Glucocorticoid receptor (Rattus norvegicus) (UniProt P06536); assay: Inhibition of rat glucocorticoid receptor at 10 uM relative to control; in short: as §2
Glucocorticoid receptor (Rattus norvegicus), sequence (P06536 whole entry): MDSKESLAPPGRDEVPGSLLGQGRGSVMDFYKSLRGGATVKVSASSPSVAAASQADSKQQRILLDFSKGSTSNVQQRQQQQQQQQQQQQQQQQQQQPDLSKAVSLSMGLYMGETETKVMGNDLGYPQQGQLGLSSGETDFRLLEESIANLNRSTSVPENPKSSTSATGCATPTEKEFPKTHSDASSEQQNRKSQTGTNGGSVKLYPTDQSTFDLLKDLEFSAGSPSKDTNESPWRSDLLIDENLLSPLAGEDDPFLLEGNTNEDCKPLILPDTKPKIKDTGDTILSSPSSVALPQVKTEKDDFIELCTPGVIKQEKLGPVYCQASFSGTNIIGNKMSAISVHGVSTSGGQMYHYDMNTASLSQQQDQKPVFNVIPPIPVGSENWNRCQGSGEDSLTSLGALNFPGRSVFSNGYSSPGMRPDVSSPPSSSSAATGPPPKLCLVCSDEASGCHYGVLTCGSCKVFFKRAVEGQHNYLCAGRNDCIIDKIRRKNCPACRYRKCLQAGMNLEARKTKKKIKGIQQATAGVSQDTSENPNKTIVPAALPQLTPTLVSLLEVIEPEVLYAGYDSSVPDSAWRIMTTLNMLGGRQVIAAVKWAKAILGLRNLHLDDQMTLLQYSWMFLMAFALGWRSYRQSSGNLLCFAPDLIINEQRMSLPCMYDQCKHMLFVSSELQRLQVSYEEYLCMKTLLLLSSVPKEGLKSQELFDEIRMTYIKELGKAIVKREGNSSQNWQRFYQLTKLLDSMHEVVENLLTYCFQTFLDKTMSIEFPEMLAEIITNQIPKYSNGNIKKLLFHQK

[23] = target: L-type calcium channel, benzothiazepine binding site (Rattus norvegicus, UniProt P22002+P27732+Q02485); assay: Inhibition of rat L-type calcium channel benzothiazepine binding site at 10 uM relative to control; in short: as §2
Rattus norvegicus [24] = organism: Rattus norvegicus; assay: Inhibition of rat sodium channel site 2 at 10 uM relative to control; in short: as §5
hERG (KCNH2) = hERG (KCNH2) (Homo sapiens, UniProt Q12809); assay: Inhibition of human ERG at 10 uM relative to control; in short: as §2
[25] = AUC in rat at 5 mg/kg, po; assay type: ADME, organism-based; conditions: in vivo
In short: (§6)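 Rats (3 per compound) received intra-arterial infusion over 10 min or oral gavage. Vehicle for both routes was 40% PEG 400, 40% water and 20% ethanol. Values are means of 3 animals.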

Rattus norvegicus [26] = organism: Rattus norvegicus; assay: Inhibition of rat GABAA central-type benzodiazepine receptor at 10 uM relative to control; in short: as §5
[27] = Metabolic stability in human liver microsomes assessed as compound remaining at 3 uM after 10 mins; assay type: ADME; conditions: read-out: Stability; in short: as §1
Rattus norvegicus [28] = organism: Rattus norvegicus; assay: Inhibition of rat N-methyl D-aspartate receptor phencyclidine binding site at 10 uM relative to control; in short: as §5
[29] = target: Phosphodiesterase 3 (Homo sapiens) (UniProt Q14432+Q13370); assay: Inhibition of human PDE3 at 10 uM relative to control; assay type: protein assay
[30] = Oral bioavailability in rat at 5 mg/kg; assay type: ADME, organism-based; conditions: in vivo; in short: as §6
[31] = target: Adrenergic receptor alpha-2 (Rattus norvegicus) (UniProt P22086+P19328+P22909); assay: Inhibition of rat alpha-2 adrenergic receptor at 10 uM relative to control; in short: as §2
[32] = target: Mu-type opioid receptor (Homo sapiens) (UniProt P35372); assay: Inhibition of human mu opioid receptor at 10 uM relative to control; in short: as §2
Mu-type opioid receptor (Homo sapiens), sequence (P35372 whole entry, the tested form may be a part): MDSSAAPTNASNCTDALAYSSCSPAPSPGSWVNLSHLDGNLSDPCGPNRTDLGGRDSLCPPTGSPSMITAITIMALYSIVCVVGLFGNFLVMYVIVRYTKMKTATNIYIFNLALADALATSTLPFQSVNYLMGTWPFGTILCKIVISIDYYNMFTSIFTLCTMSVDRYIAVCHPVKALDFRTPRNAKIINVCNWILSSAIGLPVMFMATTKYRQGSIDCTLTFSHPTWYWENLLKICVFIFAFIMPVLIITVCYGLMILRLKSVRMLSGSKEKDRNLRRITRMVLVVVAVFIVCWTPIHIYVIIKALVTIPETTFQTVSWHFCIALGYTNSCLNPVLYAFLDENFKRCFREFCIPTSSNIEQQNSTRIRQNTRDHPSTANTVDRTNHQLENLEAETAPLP

[33] = Clearance in rat at 2 mg/kg administered as intra-arterial infusion for 10 mins and 5 mg/kg, po; assay type: ADME, organism-based; conditions: in vivo, iv; in short: as §6
[34] = target: Progesterone receptor (Homo sapiens) (UniProt P06401); assay: Inhibition of human progesterone B receptor at 10 uM relative to control; in short: as §2
[35] = Cmax in rat at 2 mg/kg administered as intra-arterial infusion for 10 mins and 5 mg/kg, po; assay type: ADME, organism-based; parameters: route oral; conditions: in vivo; in short: as §6
[36] = target: D(3) dopamine receptor (Homo sapiens) (UniProt P35462); assay: Inhibition of human dopamine D3 receptor at 10 uM relative to control; in short: as §2
D(3) dopamine receptor (Homo sapiens), sequence (P35462 whole entry, the tested form may be a part): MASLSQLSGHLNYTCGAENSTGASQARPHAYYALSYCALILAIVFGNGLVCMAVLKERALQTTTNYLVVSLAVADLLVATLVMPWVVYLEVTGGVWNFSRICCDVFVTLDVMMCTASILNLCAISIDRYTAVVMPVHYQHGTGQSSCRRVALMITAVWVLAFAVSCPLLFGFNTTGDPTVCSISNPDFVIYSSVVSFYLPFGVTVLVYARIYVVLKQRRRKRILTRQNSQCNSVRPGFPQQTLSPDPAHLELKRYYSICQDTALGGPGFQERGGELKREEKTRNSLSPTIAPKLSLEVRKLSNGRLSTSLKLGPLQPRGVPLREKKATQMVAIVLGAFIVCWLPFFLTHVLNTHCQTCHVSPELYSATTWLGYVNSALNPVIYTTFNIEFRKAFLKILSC

[37] = Plasma concentration in rat at 3 mg/kg, iv administered as infusion for 5 mins; assay type: ADME, organism-based
In short: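 Rats were dosed at 3 mg/Kg. QT interval on ECG, mean blood pressure (% change) and plasma concentration were measured. Values are means of 2-4 experiments.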

MAO-A = MAO-A (Homo sapiens, UniProt P21397); assay: Inhibition of human MAOA at 10 uM relative to control; in short: as §2
MAO-A, sequence (P21397 whole entry): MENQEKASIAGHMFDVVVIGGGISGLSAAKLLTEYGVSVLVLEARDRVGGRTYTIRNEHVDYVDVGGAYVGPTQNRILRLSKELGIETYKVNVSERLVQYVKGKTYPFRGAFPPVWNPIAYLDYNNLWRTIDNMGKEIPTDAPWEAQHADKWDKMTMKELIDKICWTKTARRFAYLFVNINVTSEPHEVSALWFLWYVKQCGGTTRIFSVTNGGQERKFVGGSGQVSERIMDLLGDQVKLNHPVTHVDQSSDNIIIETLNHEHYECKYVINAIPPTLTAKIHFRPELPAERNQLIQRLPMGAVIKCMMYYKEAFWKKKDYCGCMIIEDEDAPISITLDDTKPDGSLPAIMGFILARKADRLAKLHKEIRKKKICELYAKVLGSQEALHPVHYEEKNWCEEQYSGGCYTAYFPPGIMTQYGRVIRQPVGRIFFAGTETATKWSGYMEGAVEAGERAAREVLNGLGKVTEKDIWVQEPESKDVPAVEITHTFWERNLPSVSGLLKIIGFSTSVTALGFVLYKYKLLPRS

| Structure (SMILES) | remaining at 10 min, 3 µM [1] [%] | inhibition at 10 µM (MAO-B) [%] | inhibition [2] [%] | inhibition [3] [%] | Vd [4] [L/kg] | inhibition (Homo sapiens [5]) [%] | inhibition [6] [%] | inhibition (Homo sapiens [7]) [%] | inhibition [8] [%] | inhibition [9] [%] | EC20 (Oryctolagus cuniculus [10]) [nM] | Cmax [11] [µM] | inhibition [12] [%] | inhibition [13] [%] | inhibition [14] [%] | Activity (Oryctolagus cuniculus [15]) | inhibition [16] [%] | inhibition [17] [%] | inhibition (Rattus norvegicus [18]) [%] | inhibition (Rattus norvegicus [19]) [%] | further results |
| --- | --- | --- | --- | --- | --- | --- | --- | --- | --- | --- | --- | --- | --- | --- | --- | --- | --- | --- | --- | --- | --- |
| COc1cccc2c1C(NC[C@]1(c3ccccc3)CC[C@H](O)CC1)=NS2(=O)=O | 53 | 3 | 19 | 26 | 3.2 | 14 | 19 | 27 | -5 | 9 | 600 | 6.1 | 0 | 4 | 53 | Non-toxic | -1 | 10 | 23 | 24 | inhibition (Rattus norvegicus [20]): 3%; inhibition (Homo sapiens [21]): 12%; inhibition [22]: 14%; inhibition at 10 µM [23]: 0%; inhibition (Rattus norvegicus [24]): 9%; inhibition at 10 µM (hERG (KCNH2)): 54%; AUC [25]: 2.7 µM·h; inhibition (Rattus norvegicus [26]): 29%; remaining at 10 min, 3 µM [27]: 90%; inhibition (Rattus norvegicus [28]): -6%; inhibition [29]: 53%; bioavailability [30]: 34%; inhibition [31]: -6%; inhibition [32]: 0%; clearance [33]: 27 mL/min/kg; inhibition [34]: 6%; Cmax [35]: 1.7 µM; inhibition [36]: -9%; concentration at 5 min [37]: 153 µM; inhibition at 10 µM (MAO-A): 3% |
| COc1cccc2c1C(NC[C@]1(c3ccccc3)CC[C@H](NC(=O)OC(C)C)CC1)=NS2(=O)=O | < 1 | 9 | 19 | 25 | 0.3 | 41 | 13 | 14 | 23 | 29 | <700 | 4.7 | 3 | 0 | 55 | Non-toxic | 4 | -6 | 64 | 15 | inhibition (Rattus norvegicus [20]): 13%; inhibition (Homo sapiens [21]): 10%; inhibition [22]: 17%; inhibition at 10 µM [23]: 15%; inhibition (Rattus norvegicus [24]): 30%; inhibition at 10 µM (hERG (KCNH2)): 68%; AUC [25]: 1.8 µM·h; inhibition (Rattus norvegicus [26]): 2%; remaining at 10 min, 3 µM [27]: 85%; inhibition (Rattus norvegicus [28]): 2%; inhibition [29]: 15%; bioavailability [30]: 7.2%; inhibition [31]: -2%; inhibition [32]: 31%; clearance [33]: 9.4 mL/min/kg; inhibition [34]: 10%; Cmax [35]: 0.93 µM; inhibition [36]: 11%; concentration at 5 min [37]: 38 µM; inhibition at 10 µM (MAO-A): 10% |
